Compound activity (PubChem BioAssay)
L major viab = inhibitors of Leishmania major promastigote growth. inhibition, % at 10 µM. actives 9% (n = 200,000). Leishmania major promastigotes, resazurin fluorescence viability; in the data active = inhibition above about 50%;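 also: promastigotes grown with compound for 44 hours at 28 °C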
TNAP act hi DEA = activators of human TNAP at high phosphate acceptor concentration; P05186; purified TNAP, CDP-star luminescence, 1 M DEA, 30 min; stronger effect = higher value; 0 = EDTA background, 1 = DMSO-only activity; activation factor at 20 µM; 200,000 tested, under 10 active; AID 1136;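 active = activation factor at least 2 at 20 µM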
Target sequence (P05186 whole entry, looked up): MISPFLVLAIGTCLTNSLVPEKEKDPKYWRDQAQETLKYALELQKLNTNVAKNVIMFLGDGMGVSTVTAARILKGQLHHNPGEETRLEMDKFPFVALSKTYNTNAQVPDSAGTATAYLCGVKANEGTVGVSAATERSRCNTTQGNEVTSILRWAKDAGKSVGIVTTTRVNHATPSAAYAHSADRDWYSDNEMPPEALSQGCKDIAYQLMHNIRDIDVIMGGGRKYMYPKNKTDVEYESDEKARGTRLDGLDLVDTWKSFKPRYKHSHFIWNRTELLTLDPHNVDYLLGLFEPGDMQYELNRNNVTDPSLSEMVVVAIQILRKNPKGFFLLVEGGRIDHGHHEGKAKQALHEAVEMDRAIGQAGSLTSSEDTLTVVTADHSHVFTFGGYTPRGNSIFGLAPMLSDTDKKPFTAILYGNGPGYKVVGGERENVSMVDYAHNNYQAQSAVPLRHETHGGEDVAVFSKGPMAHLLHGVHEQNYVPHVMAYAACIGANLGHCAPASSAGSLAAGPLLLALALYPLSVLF
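Measured by: Luminescent substrate turnover signal | Test system: Human TNAP | Input: TNAP 1/800 final | Dosing: 20 µM single point | Schedule: 30 min, room temperature | Controls: EDTA wells as negative control, DMSO wells as positive control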
PTEN del growth = growth suppressors of cells with PTEN tumor suppressor deletion. AID 827. viability, % at 10 µM. HCT116 PTEN-null viability, CellTiter-Glo, 60 h; stronger effect = lower value. actives 1.2% (n = 140,000);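 active = viability at or below a set limit, 4 SD under the median of all tested compounds, cut at about 3.7% in these data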;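 also: PTEN knockout HCT116 line with beta catenin targeted HCT116 as companion control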
TNAP inh noacc = TNAP (human) inhibition, acceptor-free conditions; P05186; purified TNAP, CDP-star luminescence, 30 min; inhibition, % at 20 µM; actives 0.26% (n = 200,000);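 active = tissue-nonspecific alkaline phosphatase inhibition above about 50% at 20 µM in the single-dose screen, limit read from the data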;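 also: 0% = DMSO negative control and 100% = EDTA positive control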
HCT116 bCat-KO = beta-catenin-lacking colon tumor cell growth suppression. HCT116 beta-catenin knockout viability, CellTiter-Glo, 60 h; stronger effect = lower value. AID 818. viability, % at 10 µM. actives 1.5% (n = 140,000);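 active = viability at or under a set limit, the compound median less 4 SD, cut at about 6% in these data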;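 also: 0% = Hyamine 1622 control at 20 µM and 100% = untreated cell control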
TNAP inh hiacc = TNAP (human) inhibition, high acceptor; inhibition, % at 20 µM; actives 0.03% (n = 200,000); purified TNAP, CDP-star luminescence, 1 M DEA; P05186; AID 1135;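 active = over 50% inhibition of tissue-nonspecific alkaline phosphatase at 20 µM in the single-dose screen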;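 also: plate controls were DMSO wells for no effect and EDTA-quenched wells as full inhibition for full effect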
The depositor's hits bear a star; . = no result shown. In the library only some 9.6% were active in any assay of this set; here they are far more common.

SMILES	L major viab	TNAP act hi DEA	PTEN del growth	TNAP inh noacc	HCT116 bCat-KO	TNAP inh hiacc
O=C(NC(=S)NCCN1CCOCC1)c1ccc(Cl)cc1Cl	95*	1	91	-8	84	-4
COc1ccc(S(=O)(=O)N2CCC(CN3C(=O)c4cccc5cccc(c45)C3=O)CC2)cc1	98*	1	95	-19	98	1
O=C(Nc1ccc(CN2CCOCC2)cc1)c1ccc(-c2cccc(Cl)c2)o1	99*	1	4	-6	1.9*	1
O=c1c2ccccc2nc(-c2ccccc2)n1Cc1ccco1	-5	1.1	88	-4	90	-10
CNC(=O)C(=O)NCC1OCCCN1S(=O)(=O)c1cccs1 (stereo unspecified)	34	1	98	-11	91	4
O=S(=O)(Nc1nc2ccccc2nc1Cl)c1ccc(Br)cc1	-11	1	.	-4	.	-1
CC(=C/C(=O)O)/C(=C/c1ccccc1)C(=O)O	-3	1	104	-5	91	-2
COc1ccc(S(=O)(=O)N(C)CC(=O)NCCC2=CCCCC2)cc1OC	-7	1	88	-5	92	-3
Cc1ccc(C)c(NCC(O)c2ccccc2)c1 (stereo unspecified)	-2	1.1	.	-10	.	-7
C/C(NC1CCCCC1)=C(/C#N)C(=O)NCCN1CCOCC1	50*	1	94	-6	96	-4
O=Cc1ccc(-c2ccc([N+](=O)[O-])cc2Cl)o1	60*	1	.	6	.	0
CCCc1cc(NC(=O)CCl)n(-c2ccccc2)n1	51*	1	.	-12	.	2
CCOC(=O)CSc1nnc(NC(=O)c2cc([N+](=O)[O-])cc([N+](=O)[O-])c2)s1	82*	1	96	-1	90	-1
COc1ccc(/C=C/C(=O)Nc2cccc(N3CCOCC3)c2)cc1OC	0	1	99	2	99	-1
NC(=S)NNC(=O)C12CC3CC(CC(C3)C1)C2	-7	1	95	-26	87	-2
CN1c2ccccc2C(C)(C)C12C=Nc1c(ccc3ccccc13)O2 (stereo unspecified)	5	1.1	61	-11	73	-6
Cc1ccc(NC(=S)N2CCC(N(C)CC3CCCO3)CC2)cc1 (stereo unspecified)	76*	1	.	-10	.	-4
COC(=O)c1cc(OC)c(OC)cc1NCC(=O)Nc1ccc(C)cc1	-10	1	100	-9	91	-2
CCOc1ccc(C2Nc3ccc4ccccc4c3-c3c2c(=O)oc2ccccc32)cc1 (stereo unspecified)	56*	1.1	4	-35	2.7*	-5
Cc1ccc(OCC(=O)c2cc(C)n(C)c2C)c([N+](=O)[O-])n1	53*	0.9	9	-1	10	9
CC(C)(C)c1ccccc1OCCN1CCCC1	90*	1.1	85	-11	90	-6
COc1cc(CNCCCN2CCOCC2)ccc1OCC(=O)Nc1cccc(C(F)(F)F)c1	100*	1	85	-7	84	0
CCN(Cc1ccccc1)C(=O)C1CCN(CC2CC=CCC2)CC1 (stereo unspecified)	98*	1	85	-8	87	-4
O=C(c1cccc(Cl)c1)N1CCC(c2nc3ccccc3[nH]2)CC1	4	0.9	.	13	.	8
CCNC(=S)N1CCc2cc(OC)c(OC)cc2C1COc1ccccc1OC (stereo unspecified)	19	1	.	-14	.	-3
SMILES	L major viab	TNAP act hi DEA	PTEN del growth	TNAP inh noacc	HCT116 bCat-KO	TNAP inh hiacc
CCC(=O)NC(NC(=S)Nc1cccc2cccnc12)C(Cl)(Cl)Cl (stereo unspecified)	1	1	67	-15	68	-1
O=C(Nc1cccc(-c2cn3cccnc3n2)c1)c1ccco1	100*	1	75	-9	86	1
CC(=O)c1cccc(CN2CCCC(C(=O)c3ccc4c(c3)OCO4)C2)c1 (stereo unspecified)	100*	1	.	-6	.	-5
COc1ccc(NC(=O)C2=C(C)NC(=S)NC2c2ccc(O)c(OC)c2)cc1 (stereo unspecified)	-3	1.1	.	-3	.	-7
COc1ccc2cc(S(=O)(=O)NCCCN3CCOCC3)ccc2c1	89*	1	85	-8	92	-2
CC(=O)Nc1ccc(-c2csc(Nc3cccc(C)n3)n2)cc1	79*	1	.	-2	.	-5
CCN(CC)c1nc2cc(C)ccc2cc1/C=C(\C#N)C(N)=O	17	1	.	-2	.	2
O=C(c1cccc(C(F)(F)F)c1)C1CCCN(Cc2cccn2-c2ncccn2)C1 (stereo unspecified)	28	1	.	-2	.	-3
O=C(/C=C/c1ccc([N+](=O)[O-])cc1)Nc1ncc([N+](=O)[O-])s1	83*	0.8	.	14	.	20
O=c1nc(N/N=C/c2ccccn2)cn[nH]1	98*	1	.	-92	.	-2
CCCCC(c1nnnn1CC1CCCO1)N1CCN(c2cc(Cl)ccc2C)CC1 (stereo unspecified)	44	1.1	62	-6	62	-11
CC1=CC(=O)C=C(C)C1=NOc1ccc([N+](=O)[O-])cc1	60*	1	.	-19	.	-3
Cc1ccc(/C(N)=N/OC(=O)N2c3ccccc3Sc3ccccc32)cc1	100*	.	.	.	.	.
CC(=O)NC(=S)Nc1ccccc1N1CCCCC1	-3	1	.	-2	.	-2
CCOC(=O)c1ccc(NC(=S)N2CCC(O)CC2)cc1	-2	1	90	-6	97	-4
COc1ccc(N=c2cc(-c3ccc(OC)cc3)oc3ccccc23)cc1	42	1	48	4	53	2
CCOc1cc(/C=N/NC(=O)Cc2ccc(C(F)(F)F)cc2[N+](=O)[O-])c(Br)cc1OC	-7	1	37	-5	18	2
CN(c1cccc(Cl)c1)S(=O)(=O)c1cccc(C(=O)Nc2ccc3c(c2)CCC3)c1	95*	1	48	-10	37	4
CCN(CC)S(=O)(=O)c1ccc(N2CCOCC2)c(NC(=O)c2cnccn2)c1	2	1	102	1	93	-1
Cc1ccccc1NC(=S)N(CCCN1CCC(C)CC1)Cc1ccco1	13	1.1	92	-16	86	-5
CCOc1cc(/C=N/NC(N)=S)cc(Br)c1OCc1ccccc1C	100*	1	25	8	11	4
Cc1ccc(Oc2ccc(-c3nc(N)nc(N)n3)cc2)cc1	98*	1	94	-4	94	-1
CN(C)S(=O)(=O)c1ccc(N2CCCC2)c(C(=O)Nc2nc3ccccc3s2)c1	2	1.1	66	-10	58	-6
Cc1onc(-c2c(F)cccc2Cl)c1C(=O)Nc1cccc(S(=O)(=O)NCc2ccco2)c1	18	1.1	.	-5	.	-6
COc1ccc(NCc2ccc([N+](=O)[O-])s2)cc1	73*	1	68	15	62	2
